Here are results for 37 sequences from the array DNA melting data of Ke et al. (doi:10.1101/2024.01.08.574731).

Data set [1] in a line: folding enthalpy; higher = less favourable; fluorescence melt of hairpins on a sequencing array, two-state fit. The settings on record: sodium 0.088 M. In short, it runs like this:
(§1)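 Library hairpins on a sequenced MiSeq flow cell carried annealed Cy3 and quencher oligos, and their Cy3 fluorescence was imaged in 50 mM Na-HEPES pH 8.0 with 25 mM NaCl, in 2.5 °C steps up to 60 °C. Signals were normalised to Cy3 before quenching and to control constructs. Melting temperature and folding enthalpy were obtained from bootstrapped two-state fits, combined by inverse-variance weighting across four replicates, and the fitted temperatures were then raised by 9.35 °C to match UV melts.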

Data set [2] in a line: melting temperature; fluorescence melt of hairpins on a sequencing array, two-state fit, raised by 9.35 °C to match UV melts. The settings on record: sodium 0.088 M. In short, it runs like this:
as §1

Turning to GATCGGAAGCCGATC ((((((...)))))), in data set [1], the folding enthalpy is -34.7 kcal/mol. Also, in data set [2], the Tm is 55 °C.

With GCTCAGCGAAAGCCCAGC (((..((....))..))), the folding enthalpy in data set [1] was -12.1 kcal/mol. Moreover, the Tm in data set [2] is 37.2 °C.

Take GATCTGGCGACAGATC ((((((....)))))): in data set [1], the folding enthalpy is -44.1 kcal/mol. Further, the Tm in data set [2] worked out at 55.8 °C.

Turning to GTTAGCGAAAGCTAAAAC ((((((....)))..))), in data set [1], the folding enthalpy is -13.2 kcal/mol. Further, in data set [2], the Tm turned out to be 33.4 °C.

Consider GTGGCCGAAAGGCGGCAC ((((((....)))..))), for which the folding enthalpy in data set [1] was -13.8 kcal/mol. Further, the Tm in data set [2] was determined as 46.7 °C.

In the case of GATCCGACGCGGATC ((((((...)))))), the folding enthalpy in data set [1] is -37.3 kcal/mol. In addition, in data set [2], the Tm was determined as 56.8 °C.

On to GAAATGGGAAACTATTTC (((((.(....).))))), for which the folding enthalpy in data set [1] was -23 kcal/mol. Besides, the Tm in data set [2] came to 33.7 °C.

For the sequence GTCCTCCGAAAGGATGAC (((.(((....))).))), the folding enthalpy in data set [1] is -30.7 kcal/mol. For the same sequence, the Tm in data set [2] was 48.6 °C.

With AGTCCGAAAGGACT (((((....))))), the folding enthalpy in data set [1] was -18.7 kcal/mol. Moreover, the Tm in data set [2] is 68.1 °C.

GCTGGGGGAAACCTCGGC ((.(.((....)).).)): the folding enthalpy in data set [1] was -28.9 kcal/mol. The Tm in data set [2] came to 44.4 °C.

Regarding GAAACACCGAAAGGTTTC (((..(((....)))))), the folding enthalpy in data set [1] is -17.4 kcal/mol. For the same sequence, in data set [2], the Tm was found to be 31.9 °C.

As to GATCGCGAAAGCGTGATC ((((((....)))..))), in data set [1], the folding enthalpy was -14.3 kcal/mol. The Tm in data set [2] is 42.8 °C.

Take GTTGACGAAAGTCCAAC ((((((....))).))): the folding enthalpy in data set [1] is -17.7 kcal/mol. Moreover, the Tm in data set [2] stood at 40.9 °C.

GCCCCCGAAAGGGGTGGC ((((((....)))..))): in data set [1], the folding enthalpy was -12.8 kcal/mol. In addition, in data set [2], the Tm was found to be 56.6 °C.

Consider GCAAGTCGAAAGACGTGC (((.(((....))).))), for which the folding enthalpy in data set [1] is -39.8 kcal/mol. Moreover, in data set [2], the Tm stood at 55.8 °C.

Turning to GCGGTATGCCGC ((((....)))), the folding enthalpy in data set [1] was -33.6 kcal/mol. In data set [2], the Tm is 63 °C.

GATCTCTAGAGAGATC ((((((....)))))): the folding enthalpy in data set [1] was -40.9 kcal/mol. For the same sequence, the Tm in data set [2] was found to be 51 °C.

As for GACCCCGAAAGGGGCGTC ((((((....)))..))), in data set [1], the folding enthalpy was -11.7 kcal/mol. In data set [2], the Tm came to 61.4 °C.

For GATCAGAGTCTGATC ((((((...)))))), the folding enthalpy in data set [1] was -39.1 kcal/mol. Besides, in data set [2], the Tm was found to be 47.4 °C.

Take GATCGTTAACACGATC ((((((....)))))): the folding enthalpy in data set [1] was -37.9 kcal/mol. Besides, the Tm in data set [2] is 52.3 °C.

For GATCTTTCCGAAGATC ((((((....)))))), in data set [1], the folding enthalpy is -33.1 kcal/mol. Besides, in data set [2], the Tm was found to be 46.4 °C.

As to GATCTTACCAAAGATC ((((((....)))))), the folding enthalpy in data set [1] is -34.6 kcal/mol. Further, the Tm in data set [2] came to 44.5 °C.

On to GCGACACGAAAGTGACGC (((.(((....))).))), for which, in data set [1], the folding enthalpy was -38.7 kcal/mol. Moreover, the Tm in data set [2] was found to be 68.5 °C.

On to GGGCACGAAAGTGGTCCC ((((((....)))..))), for which, in data set [1], the folding enthalpy was -17.5 kcal/mol. For the same sequence, in data set [2], the Tm came to 52.5 °C.

In the case of GCCCCCGAAAGGGACGGC ((((((....)))..))), in data set [1], the folding enthalpy is -21 kcal/mol. Also, the Tm in data set [2] came to 50.9 °C.

As for GGACTCGGAAACAAGTCC (((((.(....).))))), the folding enthalpy in data set [1] is -27.8 kcal/mol. Moreover, the Tm in data set [2] worked out at 42.2 °C.

With GATCCGTACCCGGATC ((((((....)))))), the folding enthalpy in data set [1] is -39 kcal/mol. Further, in data set [2], the Tm was 56.4 °C.

For CGTATCGGAAACGAAACG (((.(((....))).))), in data set [1], the folding enthalpy was -37.5 kcal/mol. For the same sequence, in data set [2], the Tm was determined as 42.5 °C.

GGGGTTGGAAACAATCCC (((.(((....))).))): the folding enthalpy in data set [1] is -42.4 kcal/mol. The Tm in data set [2] turned out to be 52.5 °C.

In the case of GATCTCAGTAGAGATC ((((((....)))))), the folding enthalpy in data set [1] is -37.4 kcal/mol. Moreover, the Tm in data set [2] was 54.1 °C.

For GATCAATGTTTGATC ((((((...)))))), the folding enthalpy in data set [1] was -30.8 kcal/mol. For the same sequence, the Tm in data set [2] stood at 43.8 °C.

Turning to GGTTCCGGAAACGGGATC (.(.(((....))).).), the folding enthalpy in data set [1] is -19.4 kcal/mol. For the same sequence, the Tm in data set [2] stood at 39.9 °C.

Take GTTCCCGAAAGGGCGAAC ((((((....)))..))): the folding enthalpy in data set [1] was -9.4 kcal/mol. The Tm in data set [2] came out at 31.5 °C.

As for GCATTGCGAAAGCACCGC ((..(((....)))..)), in data set [1], the folding enthalpy was -10.7 kcal/mol. The Tm in data set [2] stood at 34.5 °C.

In the case of GCGGGGCGAAAGCACGGC ((.(.((....)).).)), in data set [1], the folding enthalpy was -15.7 kcal/mol. Moreover, in data set [2], the Tm stood at 65.2 °C.

As to GCGGTCAACCGC ((((....)))), the folding enthalpy in data set [1] is -28.6 kcal/mol. Further, the Tm in data set [2] amounted to 56 °C.

As to GGGATCGAAAGATTACCC ((((((....)))..))), the folding enthalpy in data set [1] was -17.4 kcal/mol. In data set [2], the Tm was determined as 32.4 °C.
